Measurements: the RNAGym collection of RNA variant scans (doi:10.1126/science.aae0568)
Variants at the floor of the assay were thinned out.

B1: tRNA (parent)
chain: GUUCCGUUGGCGUAAUGGUAACGCGUCUCCCUCCUAAGGAGAAGACUGCGGGUUCGAGUCCCGUACGGAACG

Variants of: B1
Assay: yeast fitness relative to wild type (ratio to wild type); higher = fitter; tRNA-Arg(CCU), competitive growth, 37 C, YPD
Method in brief: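 Amplicons of the tRNA-Arg(CCU) gene were sequenced, 100-nucleotide paired-end, from the start population and from each end population of a pooled yeast competition. The competition, in six parallel replicates, lasted 24 hours in YPD at 37°C. Fitness relative to wild type was calculated from changes in genotype frequencies. Genotypes had to have ≥ 100 starting reads, and estimates < 0.5 were set to 0.5.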

Variant | yeast fitness
G9C U28A | 0.708
G10A C31U G38C G63A G68C A69G | 0.578
G9C G48A | 0.705
G10A C33A U35C C60A | ≤ 0.5
G10A C29A C34G A43C C60G C66U | ≤ 0.5
G10A G38C G67U | ≤ 0.5
G10A G48A C55A | ≤ 0.5
G9C C55A A69C | ≤ 0.5
G10A A36G G48C | 0.691
G9C G50C | 0.514
G10A C31U G44C A69U | ≤ 0.5
G10A G39A A65C C66G | 0.556
G10A A20C C24U A57G C61U | ≤ 0.5
G10A A20C C27G A40G | ≤ 0.5
G10A G17C C31U G44A C46A | ≤ 0.5
G9C U26A A40C C55U C66A A69U | ≤ 0.5
G10A C22U G56C A69U | ≤ 0.5
G10A C11U C22U A57U | ≤ 0.5
G10A C60G G67A | ≤ 0.5
G10A C46A | 0.677
G10A G17C A69U | ≤ 0.5
G10A G41A A42C G50C A70G | 0.533
G10A C11A G39C G44C G52C U53C C66G | ≤ 0.5
G10A G56A A69U | 0.601

Variant | yeast fitness
G10A A20U U35C G48C | 0.723
G10A C33U G44C A45G | ≤ 0.5
G10A C24G A40G C46G | 0.556
G10A C31U A42G | ≤ 0.5
G10A G23C C29U A36C C49G A70C | 0.553
G10A C33U G50A | ≤ 0.5
G10A C11G C60A G67U | 0.512
G10A G12A C34U A45U C49G | ≤ 0.5
G10A A43C A65G | 0.589
G10A C11A A15C C24A C34A C46G | 0.559
G10A C29G C33U | ≤ 0.5
G10A C31A A37C | ≤ 0.5
G10A C31U G38C G67A | ≤ 0.5
G10A A20U C27U U35C G48C C60A | ≤ 0.5
G9C C61G G63C | ≤ 0.5
G10A C11A U16G A69G | 0.538
G9C G41C | 0.575
G9C U16G C66G | ≤ 0.5
G9C U13A G41A C62U | ≤ 0.5
G10A C11G C30G A57G G58A U59A | ≤ 0.5
G9C C61U C66G | ≤ 0.5
G10A C11U C29A C34A G44A C66G | 0.545
G10A C22G C27U G56A | ≤ 0.5
G10A G39C A70G | 0.589

Variant | yeast fitness
G9C U16G C29A | ≤ 0.5
G9C G10C U47A | ≤ 0.5
G10A A21C C24A | ≤ 0.5
G9C G48A A69C | 0.627
G10A C30U U47A G67C | ≤ 0.5
G9U A37U G50C C66U | ≤ 0.5
G9C G68C | 0.777
G9C C49A | 0.596
G10A C24U A36C A69C | 0.534
G9C C33A A70C | 0.826
G9C C46U A65U A69U | ≤ 0.5
G9C G12A G48C C62A | ≤ 0.5
G10A C24U C27G | ≤ 0.5
G10A A20U A70C | 0.579
G10A C31U A40C G48A | ≤ 0.5
G9C G23A A43U A57U | 0.561
G10A A20G G23A A37G A40C C66U | ≤ 0.5
G10A C11G U28A C33U G38A C49U | ≤ 0.5
G9C U16C C30U | 0.506
G10A C29G | 0.522
G9C C34G G51A A70G | ≤ 0.5
G10A C31U G38C G41A G63A G68C A69G | ≤ 0.5
G9C U28A A40C U47C G52A | ≤ 0.5
G10A A57C | 0.525

Variant | yeast fitness
G10A C30G A36C G58A | ≤ 0.5
G10A C55U | 0.559
G10A C55G | 0.605
G9C G23A A40C G41A C55G | ≤ 0.5
G9C G12C A14G A20C | ≤ 0.5
G10A C22G A37G G38A | ≤ 0.5
G9U G23C A45U G51C | ≤ 0.5
G10A G17A C30G G67U | ≤ 0.5
G10A A45U C61U | 0.536
G9C U13A G25A A40C G67C | ≤ 0.5
G9C U28A C46U C60A A70C | ≤ 0.5
G10A A37U G67C | 0.587
G10A G50A U59A C61A | ≤ 0.5
G10A A21U A42G | ≤ 0.5
G9C G10C A69G A70G | ≤ 0.5
G9C C49U A65U | 0.52
G10A A36G C60G | ≤ 0.5
G10A C11G G41C A45U | ≤ 0.5
G10A C31U | 0.662
G10A C31A | 0.637
G10A A14C C29A | ≤ 0.5
G9C G23A G50A | ≤ 0.5
G10A C30U C46A C66U | ≤ 0.5
G9U U16A A36C A37G G56C | ≤ 0.5

Variant | yeast fitness
G10A A42G A70C | ≤ 0.5
G9U G50A | 0.663
G10A C22A | 0.717
G10A C22G | 0.637
G10A A20U A42G C60U U64A C66A G68A A69G | ≤ 0.5
G9C G18C G44A | 0.526
G10A A45G C46G U54G A70C | 0.532
G9C U19C C31A C55U | 0.641
G9C G48C G58A A70U | 0.552
G9C C34A C46A G56A | ≤ 0.5
G9C G67C | 0.746
G10A C24U G41A C49U U53A C66G | ≤ 0.5
G9C U28C G44C | 0.619
G10A C30U C46A | 0.695
G9C G17A C27U | ≤ 0.5
G10A A37C A57C | ≤ 0.5
G10A A20C C29G | 0.597
G10A A14U A20G U26G C31G C34G A42U A43C G50C | ≤ 0.5
G10A A45U U53G | ≤ 0.5
G9C U26C | 0.612
G9C U26G | 0.684
G10A A20U U35C G48C C60A A69C | ≤ 0.5
G10A C27A | 0.801
G10A G52C | 0.528

Variant | yeast fitness
G10A G52A | 0.53
G9C U13C C31G A65U | ≤ 0.5
G9C U19G | 0.502
G9C C31A C49G C55G A70C | ≤ 0.5
G10A C27A C34U A57G | ≤ 0.5
G10A G17A U19A C29U C34G | ≤ 0.5
G10A G41A C49U U53A C66G | 0.537
G10A G17C C30G C33G C61A A69U | 0.581
G10A C33U A65C | ≤ 0.5
G10A C62U C66U | 0.617
G10A G17A A36G G38C A45U C46U G67U | ≤ 0.5
G9C G18C C49G G63A A65U | ≤ 0.5
G9C U16C C30U U59A C60G | ≤ 0.5
G9C G38A A65G | 0.519
G10A C30U G50A A70U | ≤ 0.5
G10A C31U A65U | 0.566
G9C U13G G38C A45G C62G | ≤ 0.5
G10A C11A C60A | ≤ 0.5
G9C U13C C55U A57C | ≤ 0.5
G9C G12A C22U C24U G58A | ≤ 0.5
G10A A15C C49A C61U C62G | ≤ 0.5
G9C C31G A69G | ≤ 0.5
G10A C27G U35A A45U G67A | ≤ 0.5
G10A A14U A20G U26G C31G C34G A42U A43C G50C A70C | ≤ 0.5

Variant | yeast fitness
G10A A20C G38A G41A | ≤ 0.5
G9C G12A A21C U26A G39C | 0.632
G9C U26C U54G | ≤ 0.5
G10A C27G G63C | ≤ 0.5
G10A A21G C29A | 0.519
G10A C11A U16G G38A A42U | ≤ 0.5
G10A A14C C34U A42G | 0.65
G10A C22U A45G | ≤ 0.5
G9C U28C A42U U59G | ≤ 0.5
G10A C29U C49U G56A | 0.633
G9C G51C G52A | ≤ 0.5
G10A C22G A37G G38A G51C U53G | ≤ 0.5
G10A C33U G56C C66A | ≤ 0.5
G10A G44A U54C G67C | ≤ 0.5
G9C G10C C29G | ≤ 0.5
G9C G12A C29A G38A | ≤ 0.5
G10A G17A C30G U35A G50A | 0.626
G10A C31A C55U G63A | ≤ 0.5
G10A C11A A14G A15G | ≤ 0.5
G10A C24A A45C A57U | 0.63
G10A A21C C24A A65C A69C | ≤ 0.5
G10A C34G A40C C46G | ≤ 0.5
G10A A70G | 0.743
